Reference: ChEMBL document CHEMBL2407089, “Microwave-assisted synthesis of some new pyrazolopyridines and their antioxidant, antitumor and antimicrobial activities” (Eur J Med Chem, 2013)
In brackets after ≈: the same amount, converted by molar mass. Activity calls are given as the source filed them. No cut-off for these calls is given here.

Assays:
Penicillium expansum = assay: Antifungal activity against Penicillium expansum assessed as diameter of inhibition zone at 10 mg/ml after 24 hrs by cut-plug method; type: functional; settings: for zone of inhibition at 10000 µg/mL: read-out: DIZ
Summary of the method: (§1)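 Bacteria were maintained on nutrient agar and fungi on Sabouraud agar slopes. Testing used the cut-plug technique on nutrient agar, incubated at 30°C for 24 h, and inhibition zone diameters were measured in mm.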

Fusarium oxysporum = assay: Antifungal activity against Fusarium oxysporum assessed as diameter of inhibition zone at 10 mg/ml after 24 hrs by cut-plug method; type: functional; summary of the method: as §1
Serratia = assay: Antimicrobial activity against Serratia assessed as diameter of inhibition zone at 10 mg/ml after 24 hrs by cut-plug method; type: functional; settings: read-out: DIZ; summary of the method: as §1
Enterobacter cloacae = assay: Antimicrobial activity against Enterobacter cloaca assessed as diameter of inhibition zone at 10 mg/ml after 24 hrs by cut-plug method; type: functional; settings: read-out: DIZ; summary of the method: as §1
Escherichia coli = assay: Antimicrobial activity against Escherichia coli assessed as diameter of inhibition zone at 10 mg/ml after 24 hrs by cut-plug method; type: functional; settings: read-out: DIZ; summary of the method: as §1
Bacillus = assay: Antimicrobial activity against Bacillus assessed as diameter of inhibition zone at 10 mg/ml after 24 hrs by cut-plug method; type: functional; summary of the method: as §1
MCF7 = assay: Cytotoxicity against human MCF7 cells by SRB assay; type: functional, cell-based
HepG2 = assay: Cytotoxicity against human HepG2 cells by SRB assay; type: functional, cell-based
[1] = system: Radical scavenging activity; assay: Antioxidant activity assessed as DPPH free radical scavenging activity after 30 mins by spectrophotometry; type: functional
Summary of the method: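 EC50, the amount giving half-maximal scavenging, was taken from serial dilutions (5–50 μg/ml) in DMSO run against DPPH in DMSO (6 mg/50 ml stock) to a 3 ml total. Incubated 30 min in the dark at room temperature, with a DMSO control and A517 read-out. Scavenging % = [1 − (A sample/A control)] × 100.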

[2] = system: Radical scavenging activity; assay: Antioxidant activity assessed as DPPH free radical scavenging activity at 50 ug after 30 mins by spectrophotometry; type: functional
Summary of the method: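 Each sample (50 μg) dissolved in 1 ml DMSO; 250 μl added to 1 ml DPPH in DMSO (6 mg/50 ml), brought to 3 ml with DMSO. DMSO served as control. Vortexed, kept 30 min in the dark at room temperature, and absorbance read at 517 nm. Scavenging % = [1 − (A sample/A control)] × 100.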

| SMILES | zone of inhibition at 10000 µg/mL (Penicillium expansum) | zone of inhibition at 10000 µg/mL (Fusarium oxysporum; read-out: DIZ) | zone of inhibition at 10000 µg/mL (Serratia) | zone of inhibition at 10000 µg/mL (Enterobacter cloacae) | zone of inhibition at 10000 µg/mL (Escherichia coli) | zone of inhibition at 10000 µg/mL (Bacillus; read-out: DIZ) | IC50 (MCF7) | IC50 (HepG2) | EC50 [1] | Activity [2] | diameter of the inhibition zone (DIZ) (Penicillium expansum) | diameter of the inhibition zone (DIZ) (Fusarium oxysporum) | diameter of the inhibition zone (DIZ) (Bacillus) |
| --- | --- | --- | --- | --- | --- | --- | --- | --- | --- | --- | --- | --- | --- |
| O=C(N[C@H](CO)[C@H](O)c1ccc([N+](=O)[O-])cc1)C(Cl)Cl [CHLORAMPHENICOL] | 10 mm | 12 mm | 25.8 mm | 17 mm | 18 mm | 21 mm | – | – | – | – | – | – | – |
| Cc1ccc(-c2cc3ncc4c(-c5cccnc5)nn(-c5ccccc5)c4n3n2)cc1 | – | – | – | – | – | – | 10.5 µg/mL (≈ 26.1 µM) | 12.9 µg/mL (≈ 32.1 µM) | 53.76 µg/mL (≈ 134 µM) | 39.6% | – | – | – |
| O=C(c1ccc(F)cc1)c1cc2c(-c3cccnc3)nn(-c3ccccc3)c2[nH]c1=O | – | – | 17.5 mm | 21 mm | 15 mm | – | 8.7 µg/mL (≈ 21.2 µM) | 7.8 µg/mL (≈ 19 µM) | 4.21 µg/mL (≈ 10.3 µM) | 72.3% | inactive | inactive | inactive |
| O=C(c1cccnc1)c1cc2c(-c3cccnc3)nn(-c3ccccc3)c2[nH]c1=O | – | – | 12.5 mm | 11.5 mm | 10.5 mm | – | 10.1 µg/mL (≈ 25.7 µM) | 11 µg/mL (≈ 28 µM) | 38.64 µg/mL (≈ 98.2 µM) | 36% | inactive | inactive | inactive |
| c1ccc(-c2cc3ncc4c(-c5cccnc5)nn(-c5ccccc5)c4n3n2)cc1 | – | – | – | – | – | – | 15.9 µg/mL (≈ 40.9 µM) | 17.3 µg/mL (≈ 44.5 µM) | > 100 µg/mL | 9.47% | – | – | – |
| O=C1O[C@H]([C@@H](O)CO)C(O)=C1O [ASCORBIC ACID] | – | – | – | – | – | – | – | – | 3.22 µg/mL (≈ 18.3 µM) | 82.8% | – | – | – |
| COc1cccc2c1C(=O)c1c(O)c3c(c(O)c1C2=O)C[C@@](O)(C(=O)CO)C[C@@H]3O[C@H]1C[C@H](N)[C@H](O)[C@H](C)O1 [DOXORUBICIN] | – | – | – | – | – | – | – | 3.1 µg/mL (≈ 5.7 µM) | – | – | – | – | – |
| N#Cc1cc2c(-c3cccnc3)nn(-c3ccccc3)c2[nH]c1=S | – | – | – | – | – | – | 2.7 µg/mL (≈ 8.2 µM) | 3.9 µg/mL (≈ 11.8 µM) | 92.85 µg/mL (≈ 282 µM) | 17% | – | – | – |
| Cc1ccc(C(=O)c2cc3c(-c4cccnc4)nn(-c4ccccc4)c3[nH]c2=O)cc1 | 10 mm | – | 17 mm | 12.5 mm | 17 mm | – | 9.9 µg/mL (≈ 24.4 µM) | 8.85 µg/mL (≈ 21.8 µM) | 54.76 µg/mL (≈ 135 µM) | 38.9% | – | inactive | inactive |
| Clc1ccc(-c2cc3ncc4c(-c5cccnc5)nn(-c5ccccc5)c4n3n2)cc1 | – | – | – | – | – | – | 14.7 µg/mL (≈ 34.8 µM) | 16.2 µg/mL (≈ 38.3 µM) | 80.5 µg/mL (≈ 190 µM) | 29.4% | – | – | – |
| N#Cc1cc2c(-c3cccnc3)nn(-c3ccccc3)c2[nH]c1=O | – | – | – | – | – | – | 3 µg/mL (≈ 9.57 µM) | 3.3 µg/mL (≈ 10.5 µM) | > 100 µg/mL | 1.14% | – | – | – |
| O=C(c1ccc(Cl)cc1)c1cc2c(-c3cccnc3)nn(-c3ccccc3)c2[nH]c1=O | – | – | 17 mm | 19 mm | 19 mm | – | 6.45 µg/mL (≈ 15.1 µM) | 9 µg/mL (≈ 21.1 µM) | 8.97 µg/mL (≈ 21 µM) | 63.6% | inactive | inactive | inactive |
| CCOC(=O)c1cc2c(-c3cccnc3)nn(-c3ccccc3)c2nc1-c1cccnc1 | – | – | – | – | – | – | 6.9 µg/mL (≈ 16.4 µM) | 3.75 µg/mL (≈ 8.9 µM) | – | inactive | – | – | – |
